# Bioassay records from PubChem.
# ADAM17 inh: inhibitors of human ADAM17. P78536. recombinant ADAM17, EDANS/DABCYL FRET peptide cleavage. inhibition, % at 6.95 µM. hit rate 0.83% among 370,000. AID 720648;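 active = inhibition above the mean of compounds lying between control limits plus 3 SD, set per campaign, cut at about 8.5% in these data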;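 note: 0% = DMSO-only wells as the low control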
# Target sequence (P78536 215-824 limits assumed): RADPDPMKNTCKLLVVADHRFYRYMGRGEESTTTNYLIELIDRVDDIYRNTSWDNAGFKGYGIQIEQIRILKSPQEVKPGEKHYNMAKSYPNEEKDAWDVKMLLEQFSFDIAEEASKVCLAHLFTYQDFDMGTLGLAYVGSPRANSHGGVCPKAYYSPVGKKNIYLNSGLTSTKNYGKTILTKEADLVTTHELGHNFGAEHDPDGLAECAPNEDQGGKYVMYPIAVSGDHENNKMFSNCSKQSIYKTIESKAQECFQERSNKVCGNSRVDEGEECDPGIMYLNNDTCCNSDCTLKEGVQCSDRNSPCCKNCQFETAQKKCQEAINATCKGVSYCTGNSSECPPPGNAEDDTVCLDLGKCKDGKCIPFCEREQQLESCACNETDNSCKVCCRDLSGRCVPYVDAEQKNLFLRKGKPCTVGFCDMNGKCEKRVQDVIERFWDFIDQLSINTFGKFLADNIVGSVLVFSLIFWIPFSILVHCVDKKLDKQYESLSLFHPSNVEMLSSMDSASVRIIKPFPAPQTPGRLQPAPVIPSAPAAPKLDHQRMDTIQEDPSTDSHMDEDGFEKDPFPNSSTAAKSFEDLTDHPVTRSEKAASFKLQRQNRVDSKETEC
# DDE Tn7 FP inh: inhibitors of Tn7 peptide binding to human fibrin DD(E); FP displacement of FITC-Tn7 peptide from fibrin DD(E); 0% = median of compound wells per plate; inhibition, % at 8.3 µM; hit rate 0.13% among 370,000;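 active = inhibition above the mean of compounds falling within the control limits plus 3 SD of them, cut at about 14% in these data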;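 note: 0% = plate median of compound wells and 100% = 10 µM Aha-Tn7 peptide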
#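 Also added: labelled Tn7 tracer, 0.1 µM; Assay system: human fibrin DD(E) protein; Amount: 2 µM fibrin DD(E); Schedule: 10 min compound pre-incubation, 3 h probe incubation at room temperature; Repeats: one replicate per compound; Read-out basis: percent inhibition; Measured by: fluorescence polarization of the labelled Tn7 tracer.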
# DDE Tn6 FP inh: disrupts Tn6 cyclic peptide binding to fibrin D-Dimer-E complex. hit rate 0.21% among 370,000. inhibition, % at 8.3 µM. Fibrin DD(E) TRITC-Tn6 fluorescence polarization displacement. P02675;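 active = inhibition above a per-campaign cutoff: mean of compounds within control limits plus 3 SD, cut at about 15% in these data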;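 note: 0% = median of all compound wells on the plate and 100% = blocking peptide control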
# ADAM10 inh: inhibits human ADAM10; recombinant ADAM10, EDANS/DABCYL FRET peptide cleavage, 3 h; inhibition, % at 7 µM; hit rate 0.62% among 370,000; AID 720582;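 active = inhibition above a per-campaign cutoff equal to the mean of compounds falling between control-based bounds plus 3 SD, cut at about 20% in these data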;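 note: 0% = DMSO wells while the 100% control is not disclosed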
# MT1-MMP act inh: MT1-MMP (human) activation inhibition | P50281 | hit rate 0.061% among 360,000 | HT1080 RFP-PRO-GFP cells, GFP/RFP ratio fluorescence, overnight; percent of plate control window, DMSO zero | GFP/RFP ratio change, % at 20 µM;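 active = GFP/RFP ratio change of at least 30% with cell ATP level not reduced by more than half and red fluorescence within 50% of control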
#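 Test system: HT1080 RFP-PRO-GFP cells; Benchmarks: DMSO and RFP-L50D-GFP cell wells; Timing: cells overnight before dosing, compound overnight, 37 °C, 5% CO2; Compound: one 20 µM compound dose with 1% DMSO; Read-out: GFP/RFP fluorescence ratio.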
# MT1-MMP conf: blocks activation of human MT1-MMP in validation testing. shares compounds with MT1-MMP act inh. HT1080 RFP-PRO-GFP cells, GFP and RFP fluorescence ratio, overnight. inhibition, % at 20 µM. hit rate 10% among 200. AID 652235;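 active = inhibition of at least 50% in the primary cell screen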
# The depositor's hits bear a star; . = not tested or not shown; + = active, no number. A selection: hits, their analogues and other compounds. The true share with any hit is near 1.6%.
SMILES,ADAM17 inh,DDE Tn7 FP inh,DDE Tn6 FP inh,ADAM10 inh,MT1-MMP act inh,others
C[C@H]1[C@@H](OC(=O)Nc2ccc(Cl)cc2)CC[C@@]23CCCN2C(=O)CCC[C@@H]13,-2,9,4,-1,.,
[O-][n+]1cc(Cl)cc(Cl)c1,-1,7,-3,-2,2,
O=C1C(=Cc2cn(-c3ccccc3)nc2-c2ccc(OCc3ccccc3)cc2)SC(=S)N1CCS(=O)(=O)O,5,-2,-16,29*,-1,
Cc1ccccc1N1CC(=O)N(c2ccccc2C)CC1=O,-3,-5,3,2,36*,MT1-MMP conf=13
CN1/C(=C/c2cc[n+](C)c3ccccc23)C=Cc2ccccc21,.,.,.,.,64*,
CCOC(=O)CCC(=O)c1c(C)oc2ccc(OC)cc12,9.9*,-1,5,0,-1,
CCOC(=O)C1=C(C)Nc2nnnn2C1c1ccccc1Cl (configuration not stated),-3,5,2,-2,6,
O=C(NCC(c1ccccc1)c1ccccc1)[C@H](Cc1ccccc1)NC1(C(=O)NC2CCCCC2)CCCCCC1,0,1,3,-1,.,
COc1cc(-c2cc(=O)c3c(O)c(OC)c(OC)cc3o2)cc(OC)c1O,2,7,-14,-4,31*,MT1-MMP conf=35
COc1ccccc1C(=O)NC(=S)/C=C1/N(C)c2ccccc2C1(C)C,6,1,3,14,55*,MT1-MMP conf=31
CCN(CC)c1ccc(/C=C(\C#N)c2ccccn2)cc1,.,.,.,.,-102,
CN(C)CCCN(C(=O)c1ccc2c(c1)CCCC2)c1nc2ccc(Cl)cc2s1,8.7*,-12,-6,17,-15,
C=C1N(C)c2cc([N+](=O)[O-])c(N)cc2C1(C)C,3,2,-1,3,36*,MT1-MMP conf=13
CCc1cc(Cn2nc(-c3ccccc3)cc2C(=O)NCc2cccs2)on1,16*,2,-7,37*,5,
COc1cc(CCC(C)=O)ccc1OC(=O)c1c(-c2c(F)cccc2Cl)noc1C,6,-1,-4,12,.,
Cc1ccnc(NC(=S)N2CCC(Nc3cccc(C(F)(F)F)c3)CC2)c1,-1,0,6,5,.,
CC1CCN(C(=O)c2ccc3c(c2NCCO)C(=O)c2ccccc2C3=O)CC1,8,-10,1,18,31*,MT1-MMP conf=28
CN(C)c1ccc(NC(=O)CSc2nc3ccccc3c(=O)n2C2CCCCC2)cc1,12*,3,6,12,-13,
Cc1ccc(CN[C@@H]2CC[C@@]34CCCN3C(=O)CCC[C@H]4C2)o1,-3,3,0,0,.,
COC(=O)c1ccc(C(=O)OC)c(NC(=O)CSc2n[nH]c(N)n2)c1,-11,5,-3,-21,2,
COc1ccc2c(c1)[C@H]1[C@H](CO2)[C@H](c2ccccc2)[C@]2(C)C(=O)Nc3cc(C)ccc3C(=O)N12,1,-2,6,3,-8,
N#CC(C#N)=NNc1ccc([N+](=O)[O-])cc1,3,1,-4,5,33*,MT1-MMP conf=26
COc1ccc(C)cc1N=Nc1ccc(O)c2ncccc12,2,-2,1,-3,31*,MT1-MMP conf=34
Cn1cccc1C(=O)N1CCN(S(=O)(=O)c2ccc([N+](=O)[O-])cc2)CC1,1,-7,3,-2,.,
Cc1ccc(S(=O)(=O)N2CCC(=O)N(CCOCc3ccc(C(F)(F)F)cc3)CC2)cc1,10*,2,-2,6,5,
SMILES,ADAM17 inh,DDE Tn7 FP inh,DDE Tn6 FP inh,ADAM10 inh,MT1-MMP act inh,others
CCOC(=O)C1=C(C)N=c2s/c(=C\c3ccc(OC(C)=O)c(OCC)c3)c(=O)n2C1/C=C/c1ccccc1 (configuration not stated),-5,-3,-3,-2,42*,MT1-MMP conf=-17
Cc1cc2ccccc2n1CCNC(=O)COc1ccccc1,-4,-6,13,-19,40*,MT1-MMP conf=4
C=C(C)CSc1nc2sc(C)c(C)c2c(=O)n1C,2,3,10,-1,.,
O=S1(=O)c2ccc(Br)cc2OC[C@H](Cc2ccccc2)N1Cc1cn(CCC2OCCO2)nn1,-3,-4,2,3,.,
O=C(COC(=O)Cc1cccs1)NCC(=O)Nc1ccc(F)cc1,3,1,-3,-7,-2,
Cc1ccc(NC(=O)C2CCCC2)c(Br)c1,-8,4,0,5,3,
CCN(C(=O)Cn1nnc(-c2ccncc2)n1)c1ccccc1,-3,-2,0,-8,.,
CN(C)/C=C/c1oc2ccc(O)cc2c1[N+](=O)[O-],-3,1,-15,-19,58*,MT1-MMP conf=51*
Cc1cccc[n+]1CC(=O)/C=C1\N(C)c2ccccc2C1(C)C,4,4,3,2,41*,MT1-MMP conf=47
C=CCC[C@H](Cc1ccc(F)cc1)C(=O)OC[C@@H](NC(=O)[C@@H](CC=C)CC(=O)N[C@@H](CO)Cc1ccccc1)C(C)(C)C,8,-9,-6,20*,-18,
O=S(=O)(NCCc1ccccc1)c1ccc(F)cc1Br,1,6,-3,5,2,
CCCCn1c(SCC(=O)c2ccc(OC)cc2OC)nc2cc(S(N)(=O)=O)ccc21,0,9,0,15,0,
COc1ccc(-c2cc(C3CCN(Cc4cccc(C(F)(F)F)c4)CC3)[nH]n2)cc1,12*,-12,0,24*,0,
C=CCN1C(=O)/C(=C/c2ccc(O)c(OC)c2)S/C1=N/c1nccs1,8,-15,-8,22*,-97,
CCOC(=O)C1=NOC(C(=O)Nc2nccs2)(C(=O)C2CC2)C1 (configuration not stated),1,-6,6,1,.,
Cc1ccc(-n2c(Cc3cccs3)nnc2SCc2ccc(Br)cc2)cc1,8,4,-5,13,.,
